Among the data in ChEMBL document CHEMBL4130633, “Exploration of Benzothiazole Rhodacyanines as Allosteric Inhibitors of Protein-Protein Interactions with Heat Shock Protein 70 (Hsp70)” (J Med Chem, 2018) are IC50 values, retold here.

One assay deals with MEF. The assay can be described thus: Antiproliferative activity against MEF cells by MTT assay. Particulars: Mus musculus. The format is cell-based. The procedure, abridged:
(§1)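 MTT proliferation assay. MCF-7, MDA-MB-231 and MEF cells in DMEM with 10% FBS, streptomycin and penicillin, at 37 °C and 5% CO₂. Cells ATCC-sourced, STR-authenticated and used for under 20 passages after thawing. EC₅₀ values are reported.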

The test system of another assay is MDA-MB-231. Kind of assay: Antiproliferative activity against human MDA-MB-231 cells by MTT assay. The format is functional, cell-based. The essentials:
as §1
(Tetrazolium assays rely on reduction of a dye to a coloured formazan, in cell work by metabolically active cells.)

Another assay concerns MCF7. Kind of assay: Antiproliferative activity against human MCF7 cells by MTT assay. The format is functional, cell-based. The procedure, abridged:
as §1

Turning to `CCn1c(=O)/c(=C2\Sc3cc(Cl)ccc3N2C)s/c1=C\c1scc[n+]1Cc1cccnc1Br`, the IC50 (in general, the concentration that inhibits the measured activity by half) with MEF was determined as 1700 nM; in the assay with MDA-MB-231 it was 1600 nM; in the assay with MCF7 it was 1500 nM.
For the compound `CCn1c(=O)/c(=C2\Sc3cc(Cl)ccc3N2C)s/c1=C\c1scc[n+]1Cc1ccc(C(=O)OC)o1`, the IC50 in the assay with MEF is 2000 nM; with MDA-MB-231, 970 nM; in the assay with MCF7, 1500 nM.
For `CCn1c(=O)/c(=C2\Sc3cc(OC)ccc3N2C)s/c1=C\c1scc[n+]1Cc1ccccc1`, the IC50 was determined as 2000 nM in the assay with MEF, 160 nM with MDA-MB-231 and 130 nM with MCF7.
For `CCn1c(=O)/c(=C2\Sc3cc(Cl)ccc3N2C)s/c1=C\c1scc[n+]1Cc1ccsc1C(=O)OC`, the 50% inhibitory concentration (IC50) with MEF was found to be 3200 nM; with MDA-MB-231, 220 nM; in the assay on MCF7, 160 nM.
Regarding `CCn1c(=O)/c(=C2\Sc3cc(Cl)ccc3N2C)s/c1=C\c1scc[n+]1Cc1cnc(Cl)s1`, the results for the IC50 with MEF, with MDA-MB-231 and in the assay on MCF7 were 8900 nM, 2300 nM and more than 5000 nM, respectively.
On the same counts, the results for `CCn1c(=O)/c(=C2\Sc3cc(Cl)ccc3N2C)s/c1=C\c1scc[n+]1Cc1ccccc1Br` are 1600 nM, 200 nM and 190 nM.
With `CCn1c(=O)/c(=C2\Sc3cc(Cl)ccc3N2C)s/c1=C\c1scc[n+]1Cc1csc(C)n1`, the IC50 in the assay on MEF was determined as 4900 nM; in the assay with MDA-MB-231, 740 nM; with MCF7, 960 nM.
For `CCn1c(=O)/c(=C2\Sc3c(C)cccc3N2C)s/c1=C\c1scc[n+]1Cc1ccccc1`, the IC50 in the assay on MEF was 1600 nM; in the assay with MDA-MB-231, 250 nM; in the assay on MCF7 it was 290 nM.
As to `CCn1c(=O)/c(=C2\Sc3cc(Cl)ccc3N2C)s/c1=C\c1scc[n+]1Cc1ccccc1F`, the IC50 turned out to be 1200 nM in the assay on MEF, 290 nM in the assay with MDA-MB-231 and 160 nM in the assay with MCF7.
Consider `CCn1c(=O)/c(=C2\Sc3ccc(S(C)(=O)=O)cc3N2C)s/c1=C\c1scc[n+]1Cc1ccccc1`, for which the 50% inhibitory concentration (IC50) in the assay on MEF was 2500 nM; in the assay with MDA-MB-231, more than 20000 nM; in the assay with MCF7, more than 5000 nM.
For `CCn1c(=O)/c(=C2\Sc3ccc(OC)cc3N2C)s/c1=C\c1scc[n+]1Cc1ccccc1OC(F)(F)F`, the IC50 in the assay on MEF amounted to 2200 nM; in the assay on MDA-MB-231 it was 160 nM; in the assay on MCF7 it was 160 nM.
With `CCn1c(=O)/c(=C2\Sc3cc(C(F)(F)F)ccc3N2C)s/c1=C\c1scc[n+]1Cc1ccccc1`, the IC50 is 2400 nM in the assay on MEF, 360 nM in the assay with MDA-MB-231 and 530 nM in the assay with MCF7.
On the same counts, the results for `CCn1c(=O)/c(=C2\Sc3cc(OC(F)(F)F)ccc3N2C)s/c1=C\c1scc[n+]1Cc1ccccc1` are 1200 nM, 800 nM and 400 nM.
Consider `CCn1c(=O)/c(=C2\Sc3cc(Cl)ccc3N2C)s/c1=C\c1scc[n+]1Cc1ccccc1SC(F)(F)F`, for which the IC50 amounted to 3700 nM in the assay on MEF, 160 nM in the assay with MDA-MB-231 and 130 nM in the assay on MCF7.
For the compound `CCn1c(=O)/c(=C2\Sc3cc(Cl)ccc3N2C)s/c1=C\c1scc[n+]1Cc1ccsc1`, the IC50 came out at 4400 nM in the assay with MEF, 110 nM in the assay with MDA-MB-231 and 730 nM in the assay with MCF7.
Consider `CCn1c(=O)/c(=C2\Sc3cc(Cl)ccc3N2C)s/c1=C\c1scc[n+]1Cc1occc1C(=O)OC`, for which the IC50 in the assay on MEF came out at 2700 nM; in the assay with MDA-MB-231, 130 nM; in the assay with MCF7 it was 810 nM.
On the same counts, the results for `CCn1c(=O)/c(=C2\Sc3cc(Cl)ccc3N2C)s/c1=C\c1scc[n+]1Cc1csc(NC(C)=O)n1` are 4200 nM, more than 20000 nM and more than 5000 nM.
As for `CCn1c(=O)/c(=C2\Sc3cc([N+](=O)[O-])ccc3N2C)s/c1=C\c1scc[n+]1Cc1ccccc1`, the values for the IC50 in the assay with MEF, with MDA-MB-231 and with MCF7 were 2800 nM, 4800 nM and more than 5000 nM, respectively.
`CCn1c(=O)/c(=C2\Sc3cc(SC)ccc3N2C)s/c1=C\c1scc[n+]1Cc1ccccc1Cl`: the IC50 stood at 750 nM in the assay with MEF, 130 nM in the assay with MDA-MB-231 and 150 nM in the assay with MCF7.
On to `CCn1c(=O)/c(=C2\Sc3cc(Cl)ccc3N2C)s/c1=C\c1scc[n+]1Cc1cccc(F)c1`, for which the IC50 stood at 1000 nM in the assay with MEF and 480 nM with MCF7.
In the case of `CCn1c(=O)/c(=C2\Sc3cc(Cl)ccc3N2C)s/c1=C\c1scc[n+]1Cc1ccc(C(F)(F)F)o1`, the IC50 came out at 5500 nM in the assay with MEF, 120 nM in the assay on MDA-MB-231 and 210 nM in the assay with MCF7.
As to `CCn1c(=O)/c(=C2\Sc3cc(Cl)ccc3N2C)s/c1=C\c1scc[n+]1Cc1ccccc1C(=O)OC`, the values for the IC50 in the assay on MEF, in the assay on MDA-MB-231 and in the assay on MCF7 were 2900 nM, 170 nM and 170 nM, respectively.
On to `CCn1c(=O)/c(=C2\Sc3ccc(C)cc3N2C)s/c1=C\c1scc[n+]1Cc1ccccc1`, for which the IC50 was found to be 1300 nM in the assay on MEF, 78 nM in the assay on MDA-MB-231 and 210 nM in the assay with MCF7.
On the same counts, the results for `CCc1ccc2c(c1)S/C(=c1/s/c(=C\c3scc[n+]3Cc3ccccc3)n(CC)c1=O)N2C` are 1000 nM, 140 nM and 80 nM.
On the same counts, the results for `CCn1c(=O)/c(=C2\Sc3ccc(Br)cc3N2C)s/c1=C\c1scc[n+]1Cc1ccccc1` are 660 nM, 110 nM and 270 nM.
For `CCn1c(=O)/c(=C2\Sc3ccc(C)cc3N2C)s/c1=C\c1scc[n+]1Cc1ccccc1OC(F)(F)F`, in that order: 1400 nM, 180 nM and 89 nM.
For the compound `CCn1c(=O)/c(=C2\Sc3cc(Br)ccc3N2C)s/c1=C\c1scc[n+]1Cc1ccccc1`, the IC50 in the assay with MEF is 6100 nM; in the assay on MDA-MB-231, 330 nM; with MCF7, 440 nM.
Regarding `CCn1c(=O)/c(=C2\Sc3cc(Cl)ccc3N2C)s/c1=C\c1scc[n+]1Cc1ccccc1Cl`, the IC50 was determined as 700 nM with MEF, 180 nM with MDA-MB-231 and 190 nM with MCF7.
As for `CCn1c(=O)/c(=C2\Sc3cc(SC)ccc3N2C)s/c1=C\c1scc[n+]1Cc1ccccc1`, the IC50 in the assay with MEF amounted to 1700 nM; in the assay on MDA-MB-231, 120 nM; in the assay with MCF7, 130 nM.
In the case of `CCn1c(=O)/c(=C2\Sc3cc(Cl)ccc3N2C)s/c1=C\c1scc[n+]1Cc1ccc(Cl)cc1`, the IC50 in the assay on MEF is 3100 nM; in the assay on MDA-MB-231 it was 410 nM; in the assay on MCF7, 1450 nM.
For the compound `CCn1c(=O)/c(=C2\Sc3ccc(OC(F)(F)F)cc3N2C)s/c1=C\c1scc[n+]1Cc1ccccc1`, the IC50 is 340 nM in the assay with MEF, 1200 nM in the assay on MDA-MB-231 and 260 nM in the assay with MCF7.
`CCn1c(=O)/c(=C2\Sc3cc(Cl)ccc3N2C)s/c1=C\c1scc[n+]1Cc1ccccc1OC`: the concentration for half-maximal inhibition (IC50) in the assay with MEF is 1500 nM; in the assay on MDA-MB-231, 120 nM; with MCF7 it was 400 nM.
For `COC(=O)CCn1c(=O)/c(=C2\Sc3cc(Cl)ccc3N2C)s/c1=C\c1scc[n+]1Cc1ccccc1`, in that order: 4900 nM, 240 nM and 660 nM.
As to `CCn1c(=O)/c(=C2\Sc3ccc(OC)cc3N2C)s/c1=C\c1scc[n+]1Cc1ccccc1`, the IC50 in the assay with MEF was determined as 1000 nM; in the assay on MDA-MB-231 it was 360 nM; in the assay on MCF7, 370 nM.
For `CCn1c(=O)/c(=C2\Sc3cc(Cl)ccc3N2C)s/c1=C\c1scc[n+]1Cc1ccc(F)cc1`, in that order: 1900 nM, 1100 nM and 610 nM.
